Results: ChEMBL document CHEMBL1121686 (J Med Chem, 1981)
Values joined by “and” are separate entries in the source; they are usually repeats but may differ in a detail not shown here. Identical values can stand only once.

Tests used:
[1] = test system: Rattus norvegicus; assay: (§1) Percent dose excreted in 0-48 hours administered ip to male rat; format: functional
In short: (§2)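 Young adult male Sprague-Dawley rats were dosed i.p. with N-hydroxyacetaminophen in aqueous solution at 1.0 and 2.0 mmol/kg. Animals were held in metabolic cages with standard feed and water ad libitum, and urine was collected over 48 h. Quantitation was by gradient HPLC, using response factors from standard solutions.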

[2] = species: Rattus norvegicus; assay: (§3) Percent total excretion of 3-(thiomethyl)acetaminophen glucuronide; format: functional
In short: (§4)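 Urine was collected for 48 h from dosed rats or mice kept in metabolic cages. It was filtered (0.5 μm) and separated by reverse-phase HPLC at 2 mL/min, starting in phosphate-buffered solvent at pH 7.2. After a 4 min delay, methanol was raised linearly to 50% over 18 min. Detection was at 254 and 280 nm. Each metabolite was quantified from peak area using response factors from standards and expressed as % of total excreted metabolites.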

[3] = species: Rattus norvegicus; assay: (§5) Percent total excretion of 3-(thiomethyl)acetaminophen sulfate; format: functional; in short: as §4
[4] = species: Rattus norvegicus; assay: (§6) Percent total excretion of 3-methoxyacetaminophen glucuronide; format: functional; in short: as §4
[5] = species: Rattus norvegicus; assay: (§7) Percent total excretion of N-methoxyacetaminophen glucuronide; format: functional; in short: as §4
[6] = species: Rattus norvegicus; assay: (§8) Percent total excretion of N-methoxyacetaminophen sulfate; format: functional; in short: as §4
[7] = species: Rattus norvegicus; assay: (§9) Percent total excretion of acetaminophen; format: functional; in short: as §4
[8] = species: Rattus norvegicus; assay: (§10) Percent total excretion of acetaminophen glucuronide; format: functional; in short: as §4
[9] = species: Rattus norvegicus; assay: Percent total excretion of acetaminophen sulfate; format: functional; in short: as §4
[10] = species: Rattus norvegicus; assay: (§11) Percent total excretion of acetaminophen-mercapturic acid; format: functional; in short: as §4
[11] = test system: Mus musculus; assay: Percent dose excreted in 0-48 hours administered ip to male mouse; format: ADME, organism-based; settings: in vivo
In short: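 Young adult male Swiss mice, previously housed on pine wood-chip bedding, received N-hydroxyacetaminophen in aqueous solution i.p. at 2.0 mmol/kg. They were then kept in metabolic cages with standard feed and water ad libitum. Urine was collected for 48 h and analysed by gradient reverse-phase HPLC, with peak areas calibrated against standard solutions.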

[12] = test system: Rattus norvegicus; assay: as §1; format: ADME, organism-based; settings: in vivo; in short: as §2
[13] = as §5; format: ADME; in short: as §4
[14] = as §6; format: ADME; in short: as §4
[15] = as §7; format: ADME; in short: as §4
[16] = test system: Rattus norvegicus; assay: The compound tested for toxicity in liver against male rat after intraperitoneal administration of 1.0 mmol/kg; format: organism-based; settings: in vivo, ip
In short: (§12)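 Young adult male Sprague-Dawley rats dosed intraperitoneally at 1.0 or 2.0 mmol/kg in aqueous solution. Animals were kept in metabolic cages with food and water ad libitum, and urine was collected over 48 h. Liver and kidney were examined histologically at 48 h. Liver was graded as vacuolation (1+) or centrilobular necrosis (2+, 3+, 4+); kidney was graded as deep cortical tubular necrosis.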

[17] = test system: Rattus norvegicus; assay: The compound tested for toxicity in liver against male rat after intraperitoneal administration of 2.0 mmol/kg; format: organism-based; settings: in vivo, ip; in short: as §12
[18] = as §8; format: ADME; in short: as §4
[19] = as §9; format: ADME; in short: as §4
[20] = as §10; format: ADME; in short: as §4
[21] = as §11; format: ADME; in short: as §4
[22] = as §3; format: ADME; in short: as §4
[23] = test system: Mus musculus; assay: The compound tested for toxicity in kidney against male mouse after intraperitoneal administration of 2.0 mmol/kg; format: organism-based; settings: in vivo, ip
In short: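 Young adult male Swiss mice given a single intraperitoneal dose of 2.0 mmol/kg in aqueous solution. Animals were held in metabolic cages with standard feed and water ad libitum, and urine was collected for 48 h. At 48 h, liver and kidneys were taken for histology. Liver was scored as vacuolation (1+) or centrilobular necrosis (2+ to 4+); kidney was scored as deep cortical tubular necrosis.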

[24] = test system: Rattus norvegicus; assay: The compound tested for toxicity in kidney against male rat after intraperitoneal administration of 1.0 mmol/kg; format: organism-based; settings: in vivo, ip; in short: as §12
[25] = test system: Rattus norvegicus; assay: The compound tested for toxicity in kidney against male rat after intraperitoneal administration of 2.0 mmol/kg; Positive; format: organism-based; settings: in vivo, ip; in short: as §12
[26] = species: Rattus norvegicus; assay: Percent total excretion of acetaminophen cysteine conjugate; format: functional; in short: as §4
[27] = test system: Mus musculus; assay: The compound tested for toxicity in liver against male mouse after intraperitoneal administration of 2.0 mmol/kg; settings: in vivo, ip
[28] = Percent of total excretion of 3-(thiomethyl)acetaminophen glucuronide; format: ADME; in short: as §4
[29] = Percent of total excretion of 3-(thiomethyl)acetaminophen sulfate; format: ADME; in short: as §4
[30] = Percent of total excretion of N-hydroxyacetaminophen glucuronide; format: ADME; in short: as §4
[31] = Percent of total excretion of N-hydroxyacetaminophen sulfate; format: ADME; in short: as §4
[32] = Percent of total excretion of N-methoxyacetaminophen glucuronide; format: ADME; in short: as §4
[33] = Percent of total excretion of N-methoxyacetaminophen sulfate; format: ADME; in short: as §4
[34] = Percent of total excretion of acetaminophen; format: ADME; in short: as §4
[35] = Percent of total excretion of acetaminophen cysteine conjugate; format: ADME; in short: as §4
[36] = Percent of total excretion of acetaminophen glucuronide; format: ADME; in short: as §4
[37] = Percent of total excretion of acetaminophen sulfate; format: ADME
In short: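 Rats (male Sprague-Dawley, 1.0 or 2.0 mmol/kg ip) and Swiss mice (males 2.0 mmol/kg ip; females 2.0 mmol/kg iv or 10 mmol/kg intragastric) dosed in aqueous solution. Urine was collected over 0–48 h in metabolic cages. Filtered urine went through gradient HPLC (pH 7.2 buffer, 0→50% methanol; 254/280 nm), quantified against standard peak-area response factors. Values are % of total excreted metabolites.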

[38] = Percent of total excretion of acetaminophen-mercapturic acid; format: ADME; in short: as §4
[39] = test system: Mus musculus; assay: The compound tested for toxicity in liver against female mouse after intragastric administration of 10 mmol/kg; signifies centrilobular necrosis of liver; format: organism-based; settings: in vivo, po
In short: (§13)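 Young adult female Swiss mice, previously housed on pine wood-chip bedding. The sodium salt was given in aqueous solution at 2.0 mmol/kg intravenously or 10 mmol/kg intragastrically. Animals were housed in metabolic cages with feed and water ad libitum for 48 h, with urine collected throughout. At 48 h, liver and kidneys were assessed histologically. Liver was graded as vacuolation (1+) or centrilobular necrosis (2+ to 4+); kidney was graded as deep cortical tubular necrosis.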

[40] = test system: Mus musculus; assay: The compound tested for toxicity in liver against female mouse after intravenous administration of 2.0 mmol/kg; signifies centrilobular necrosis of liver; format: organism-based; settings: in vivo; in short: as §13
[41] = test system: Mus musculus; assay: The compound tested for toxicity in kidney against female mouse after intravenous administration of 2.0 mmol/kg; Normal; format: organism-based; settings: in vivo; in short: as §13
[42] = Percent of total excretion of 3-methoxyacetaminophen glucuronide; format: ADME; in short: as §4
[43] = test system: Mus musculus; assay: The compound tested for toxicity in kidney against female mouse after intragastric administration of 10.0 mmol/kg; Normal; settings: in vivo

CC(=O)N(O)c1ccc(O)cc1
Dose [1]: 70.9% | Total excretion [2]: 1.9% | Total excretion [3]: 5.1% | Total excretion [4]: 0% | Total excretion [5]: 1.5% | Total excretion [6]: 8.1% | Total excretion [7]: 7% | Total excretion [8]: 10.8% | Total excretion [9]: 51.3% | Total excretion [10]: 14.5% | Dose [11]: 41.5% | Dose [12]: 55% | Total excretion [13]: 9% and 15.9% | Total excretion [14]: 0% | Total excretion [15]: 2.3% and 3.4% | Toxicity [16]: 0 | Toxicity [17]: 0 | Total excretion [18]: 2.7% and 3% | Total excretion [19]: 5% and 4.5% | Total excretion [20]: 18% and 25.9% | Total excretion [21]: 13.2% and 6.1% | Total excretion [22]: 2% and 4.1% | Toxicity [23]: 0 | Toxicity [24]: 0 | Toxicity [25]: Positive | Total excretion [26]: 0% | Toxicity [27]: 2

CC(=O)Nc1ccc(O)cc1 [ACETAMINOPHEN]
Total excretion [28]: 0.7% and 0.6% | Total excretion [29]: 3.3% and 1.5% | Total excretion [30]: 0% | Total excretion [31]: 0% | Total excretion [32]: 0% | Total excretion [33]: 0% | Total excretion [34]: 11.9% and 12.1% | Total excretion [35]: 2.9% and 10.4% | Total excretion [36]: 64% and 58.4% | Total excretion [37]: 13.8% and 13.3% | Total excretion [38]: 3.5% and 3.8% | Toxicity [39]: 3 | Toxicity [40]: 2 | Toxicity [41]: 0 | Total excretion [42]: 0% | Toxicity [43]: 0
